Source: ChEMBL document CHEMBL4393708, “Pyridinylimidazoles as dual glycogen synthase kinase 3β/p38α mitogen-activated protein kinase inhibitors” (Eur J Med Chem, 2019)

How the values were obtained:
[1] = target: Serine/threonine-protein kinase PAK 4 (Homo sapiens) (UniProt O96013); experiment: Inhibition of human recombinant PAK4 at 1 uM using Ulight-RRRSLLE as substrate measured after 30 mins in presence of ATP by LANCE assay relative to control
In short: (§1)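 Kinase panel run by an outside provider (Eurofins Cerep) in a LANCE assay, single test concentration of 1 µM, results as percent inhibition.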

[2] = target: Fibroblast growth factor receptor 2 (Homo sapiens) (UniProt P21802); experiment: Inhibition of human recombinant FGFR2 at 1 uM using Ulight-CAGAGAIETDKEYYTVKD as substrate measured after 15 mins in presence of ATP by LANCE assay relative to control; in short: as §1
Sequence of Fibroblast growth factor receptor 2 (Homo sapiens) (P21802 22-821 limits assumed): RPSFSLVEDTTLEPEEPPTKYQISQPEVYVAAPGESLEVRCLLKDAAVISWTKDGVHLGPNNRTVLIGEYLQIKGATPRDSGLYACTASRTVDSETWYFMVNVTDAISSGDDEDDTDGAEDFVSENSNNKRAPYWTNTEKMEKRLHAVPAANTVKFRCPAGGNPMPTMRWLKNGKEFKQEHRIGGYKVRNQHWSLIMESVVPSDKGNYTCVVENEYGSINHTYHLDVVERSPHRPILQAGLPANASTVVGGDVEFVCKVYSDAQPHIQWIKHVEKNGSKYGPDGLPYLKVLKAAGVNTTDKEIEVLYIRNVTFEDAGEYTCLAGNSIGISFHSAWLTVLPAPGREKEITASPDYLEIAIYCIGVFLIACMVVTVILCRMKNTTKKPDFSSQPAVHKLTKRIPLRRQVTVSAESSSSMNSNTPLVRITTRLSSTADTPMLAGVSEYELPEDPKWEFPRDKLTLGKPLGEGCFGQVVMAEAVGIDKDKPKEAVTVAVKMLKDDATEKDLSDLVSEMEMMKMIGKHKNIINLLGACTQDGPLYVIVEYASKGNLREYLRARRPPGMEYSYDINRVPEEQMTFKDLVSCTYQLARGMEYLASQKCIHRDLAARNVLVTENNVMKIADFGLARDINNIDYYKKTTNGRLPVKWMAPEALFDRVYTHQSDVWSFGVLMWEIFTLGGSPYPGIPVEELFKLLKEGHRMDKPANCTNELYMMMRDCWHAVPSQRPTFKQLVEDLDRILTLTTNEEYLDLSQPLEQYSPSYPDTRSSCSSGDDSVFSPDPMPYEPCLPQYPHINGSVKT

[3] = target: Mitogen-activated protein kinase 14 (Homo sapiens, UniProt Q16539); experiment: Inhibition of p38alpha MAPK (unknown origin) using ATF-2 as substrate after 1 hr by ELISA
[4] = target: High affinity nerve growth factor receptor (Homo sapiens) (UniProt P04629); experiment: Inhibition of human recombinant TRKA at 1 uM using Ulight-Poly GAT[EAY(1:1:1)]n as substrate measured after 10 mins in presence of ATP by LANCE assay relative to control; in short: as §1
[5] = target: T1, Glycogen synthase kinase-3 beta (Homo sapiens, UniProt P49841); experiment: Competitive inhibition of human recombinant full length GSK3beta using YRRAAVPPSPSLSRHSSPHQ(pS)EDEEE as substrate preincubated with enzyme for 10 mins followed by substrate and 100 uM ATP addition measured after 60 mins by ADP-Glo luminescence assay
In short: (§2)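 Recombinant human GSK3β at 0.58 ng/µL with 0.2 µg/µL substrate G50-58; ATP at 25 µM, 100 µM or 500 µM, each as its line states. Compounds in serial dilutions were preincubated with kinase for 10 min at rt. Substrate/ATP was then added and the reaction ran 60 min at rt. ADP-Glo reagent 60 min, detection reagent 30 min, then luminescence read (500 ms integration).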
Target sequence in this assay (P49841 whole entry): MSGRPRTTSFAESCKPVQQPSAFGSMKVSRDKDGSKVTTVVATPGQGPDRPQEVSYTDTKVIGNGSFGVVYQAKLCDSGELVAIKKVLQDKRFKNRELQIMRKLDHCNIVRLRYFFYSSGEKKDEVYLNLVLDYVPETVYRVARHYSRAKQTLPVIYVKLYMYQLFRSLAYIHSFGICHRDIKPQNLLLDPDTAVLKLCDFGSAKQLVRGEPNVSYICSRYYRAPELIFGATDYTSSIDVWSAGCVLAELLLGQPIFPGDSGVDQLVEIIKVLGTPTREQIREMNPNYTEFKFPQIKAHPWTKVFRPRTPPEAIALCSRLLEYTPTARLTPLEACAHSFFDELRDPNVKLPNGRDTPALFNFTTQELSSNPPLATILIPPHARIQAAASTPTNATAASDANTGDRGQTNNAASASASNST

[6] = target: Ephrin type-B receptor 4 (Homo sapiens) (UniProt P54760); experiment: Inhibition of human recombinant EPHB4 at 1 uM using Ulight-TK peptide as substrate measured after 90 mins in presence of ATP by LANCE assay relative to control; in short: as §1
[7] = target: Calcium/calmodulin-dependent protein kinase type II subunit alpha (Homo sapiens) (UniProt Q9UQM7); experiment: Inhibition of human recombinant CAMKA2A at 1 uM using Ulight-CGSGSGRPRTSSFAEG as substrate measured after 30 mins by LANCE assay relative to control; in short: as §1
Cytochrome P450 2C19 = Cytochrome P450 2C19 (Homo sapiens, UniProt P33261); experiment: Inhibition of human recombinant CYP2C19 expressed in baculovirus infected insect cells using EOMCC as substrate in presence of NADPH by fluorimetric analysis relative to control; type: ADME; conditions: recombinant enzyme
[8] = target: Serine/threonine-protein kinase Chk2 (Homo sapiens) (UniProt O96017); experiment: Inhibition of human recombinant CHK2 at 1 uM using CREBtide as substrate incubated for 15 mins in presence of ATP by LANCE assay relative to control; in short: as §1
[9] = target: Interleukin-1 receptor-associated kinase 4 (Homo sapiens) (UniProt Q9NWZ3); experiment: Inhibition of human recombinant IRAK4 at 1 uM using Ulight-FLGFTYVAP as substrate measured after 90 mins in presence of ATP by LANCE assay relative to control; in short: as §1
Sequence of Interleukin-1 receptor-associated kinase 4 (Homo sapiens) (Q9NWZ3 whole entry): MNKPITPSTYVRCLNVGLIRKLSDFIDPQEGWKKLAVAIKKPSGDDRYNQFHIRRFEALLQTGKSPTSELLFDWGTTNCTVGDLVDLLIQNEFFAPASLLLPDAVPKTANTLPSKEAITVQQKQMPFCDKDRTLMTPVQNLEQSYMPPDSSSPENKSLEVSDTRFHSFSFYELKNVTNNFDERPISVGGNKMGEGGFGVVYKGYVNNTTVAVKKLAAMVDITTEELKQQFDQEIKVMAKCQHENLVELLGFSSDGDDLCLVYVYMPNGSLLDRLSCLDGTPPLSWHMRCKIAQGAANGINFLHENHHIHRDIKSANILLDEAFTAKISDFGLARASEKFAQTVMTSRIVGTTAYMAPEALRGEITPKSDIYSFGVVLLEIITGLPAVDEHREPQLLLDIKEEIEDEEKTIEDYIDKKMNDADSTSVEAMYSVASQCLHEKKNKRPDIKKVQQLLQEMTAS

[10] = target: Rho-associated protein kinase 1 (Homo sapiens) (UniProt Q13464); experiment: Inhibition of human recombinant ROCK1 at 1 uM using Ulight-RRRSLLE as substrate measured after 20 mins in presence of ATP by LANCE assay relative to control; in short: as §1
Sequence of Rho-associated protein kinase 1 (Homo sapiens) (Q13464 2-1354 limits assumed): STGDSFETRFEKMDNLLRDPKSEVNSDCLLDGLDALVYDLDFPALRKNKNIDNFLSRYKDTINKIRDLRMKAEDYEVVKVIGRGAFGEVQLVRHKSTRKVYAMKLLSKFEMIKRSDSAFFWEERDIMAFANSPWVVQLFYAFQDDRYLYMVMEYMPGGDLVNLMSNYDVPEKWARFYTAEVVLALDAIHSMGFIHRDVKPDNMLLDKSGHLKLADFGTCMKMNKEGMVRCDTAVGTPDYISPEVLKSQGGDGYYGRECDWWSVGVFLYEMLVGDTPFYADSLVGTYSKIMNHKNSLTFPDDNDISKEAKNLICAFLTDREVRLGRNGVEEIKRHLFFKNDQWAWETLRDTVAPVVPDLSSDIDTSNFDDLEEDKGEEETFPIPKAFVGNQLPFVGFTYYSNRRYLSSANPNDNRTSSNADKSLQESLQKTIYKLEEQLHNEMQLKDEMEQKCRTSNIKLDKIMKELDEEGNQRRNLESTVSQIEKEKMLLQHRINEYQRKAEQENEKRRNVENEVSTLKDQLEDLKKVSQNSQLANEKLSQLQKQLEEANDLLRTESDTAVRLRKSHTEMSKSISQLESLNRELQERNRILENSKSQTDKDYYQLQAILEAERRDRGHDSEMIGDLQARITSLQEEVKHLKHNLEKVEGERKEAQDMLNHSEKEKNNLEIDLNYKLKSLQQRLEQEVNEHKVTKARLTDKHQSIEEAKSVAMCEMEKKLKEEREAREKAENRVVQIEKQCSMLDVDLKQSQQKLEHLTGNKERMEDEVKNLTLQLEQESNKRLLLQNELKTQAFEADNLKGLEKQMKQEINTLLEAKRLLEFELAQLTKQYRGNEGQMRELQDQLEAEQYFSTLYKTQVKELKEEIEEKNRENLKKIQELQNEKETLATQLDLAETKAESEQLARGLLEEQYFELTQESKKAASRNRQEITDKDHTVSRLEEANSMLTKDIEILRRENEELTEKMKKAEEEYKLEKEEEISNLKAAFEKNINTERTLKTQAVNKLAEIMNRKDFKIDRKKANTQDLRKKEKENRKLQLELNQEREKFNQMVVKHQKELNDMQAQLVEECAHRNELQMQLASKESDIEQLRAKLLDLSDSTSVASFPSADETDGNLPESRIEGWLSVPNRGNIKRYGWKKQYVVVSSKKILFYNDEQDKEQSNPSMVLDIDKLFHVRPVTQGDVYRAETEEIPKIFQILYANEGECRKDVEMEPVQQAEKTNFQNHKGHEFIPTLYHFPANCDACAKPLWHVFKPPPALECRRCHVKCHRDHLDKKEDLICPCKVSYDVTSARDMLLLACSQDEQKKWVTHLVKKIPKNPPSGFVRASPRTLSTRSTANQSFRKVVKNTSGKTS

[11] = Metabolic stability in human liver microsomes assessed as parent compound remaining after 120 mins by LC-MS analysis relative to control; type: ADME, Microsome; conditions: read-out: Stability
[12] = target: Fibroblast growth factor receptor 1 (Homo sapiens) (UniProt P11362); experiment: Inhibition of human recombinant FGFR at 1 uM using Ulight-CAGAGAIETDKEYYTVKD as substrate measured after 60 mins in presence of ATP by LANCE assay relative to control; in short: as §1
[13] = target: Ephrin type-A receptor 3 (Homo sapiens) (UniProt P29320); experiment: Inhibition of human recombinant EPHA3 at 1 uM using Ulight-TK peptide as substrate measured after 60 mins in presence of ATP by LANCE assay relative to control; in short: as §1
[14] = target: T1, Glycogen synthase kinase-3 beta; experiment: Competitive inhibition of human recombinant full length GSK3beta using YRRAAVPPSPSLSRHSSPHQ(pS)EDEEE as substrate preincubated with enzyme for 10 mins followed by substrate and 500 uM ATP addition measured after 60 mins by ADP-Glo luminescence assay; in short: as §2
Target sequence in this assay (P49841 whole entry): as the sequence (P49841 whole entry) above

[15] = target: MAP kinase-activated protein kinase 2 (Homo sapiens) (UniProt P49137); experiment: Inhibition of human recombinant MAPKAPK2 at 1 uM using CREBtide as substrate measured after 15 mins in presence of ATP by LANCE assay relative to control; in short: as §1
[16] = target: Insulin receptor (Homo sapiens) (UniProt P06213); experiment: Inhibition of human recombinant IR at 1 uM using Ulight-Poly GAT[EAY(1:1:1)]n as substrate measured after 10 mins in presence of ATP by LANCE assay relative to control; in short: as §1
[17] = target: Fibroblast growth factor receptor 3 (Homo sapiens) (UniProt P22607); experiment: Inhibition of human recombinant FGFR3 at 1 uM using Ulight-CAGAGAIETDKEYYTVKD as substrate measured after 90 mins in presence of ATP by LANCE assay relative to control; in short: as §1
[18] = Ratio of drug concentration in RjOrl:Swiss CD-1 mouse brain at 10 mg/kg, iv to IC50 for p38alpha MAPK (unknown origin); type: ADME, organism-based; conditions: in vivo
In short: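 Adult male mice received a single 10 mg/kg intravenous dose. After the final plasma sample at 2 h, the mice were sacrificed and brains dissected. Brain concentration was measured by LC-MS and related to the in vitro IC50 values for GSK3β and p38α.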

[19] = target: Mitogen-activated protein kinase 8 (Homo sapiens) (UniProt P45983); experiment: Inhibition of human recombinant JNK1 at 1 uM using Ulight-CFFKNIVTPRTPPPSQGK-amide as substrate measured after 60 mins in presence of ATP by LANCE assay relative to control; in short: as §1
Sequence of Mitogen-activated protein kinase 8 (Homo sapiens) (P45983 whole entry): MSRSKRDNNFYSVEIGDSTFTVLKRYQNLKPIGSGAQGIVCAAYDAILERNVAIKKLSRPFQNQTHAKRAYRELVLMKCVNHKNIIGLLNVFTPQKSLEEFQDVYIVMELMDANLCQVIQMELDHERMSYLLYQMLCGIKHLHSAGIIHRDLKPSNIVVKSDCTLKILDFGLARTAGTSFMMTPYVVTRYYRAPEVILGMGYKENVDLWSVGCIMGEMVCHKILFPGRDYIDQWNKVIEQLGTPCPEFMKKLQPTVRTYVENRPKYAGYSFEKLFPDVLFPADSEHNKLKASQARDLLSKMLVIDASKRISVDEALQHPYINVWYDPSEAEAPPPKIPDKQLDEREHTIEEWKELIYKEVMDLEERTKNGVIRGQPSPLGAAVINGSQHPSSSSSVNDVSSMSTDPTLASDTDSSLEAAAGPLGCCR

[20] = target: Hepatocyte growth factor receptor (Homo sapiens) (UniProt P08581); experiment: Inhibition of human recombinant MET at 1 uM using Ulight-CAGAGAIETDKEYYTVKD as substrate measured after 60 mins in presence of ATP by LANCE assay relative to control; in short: as §1
Sequence of Hepatocyte growth factor receptor (Homo sapiens) (P08581 whole entry): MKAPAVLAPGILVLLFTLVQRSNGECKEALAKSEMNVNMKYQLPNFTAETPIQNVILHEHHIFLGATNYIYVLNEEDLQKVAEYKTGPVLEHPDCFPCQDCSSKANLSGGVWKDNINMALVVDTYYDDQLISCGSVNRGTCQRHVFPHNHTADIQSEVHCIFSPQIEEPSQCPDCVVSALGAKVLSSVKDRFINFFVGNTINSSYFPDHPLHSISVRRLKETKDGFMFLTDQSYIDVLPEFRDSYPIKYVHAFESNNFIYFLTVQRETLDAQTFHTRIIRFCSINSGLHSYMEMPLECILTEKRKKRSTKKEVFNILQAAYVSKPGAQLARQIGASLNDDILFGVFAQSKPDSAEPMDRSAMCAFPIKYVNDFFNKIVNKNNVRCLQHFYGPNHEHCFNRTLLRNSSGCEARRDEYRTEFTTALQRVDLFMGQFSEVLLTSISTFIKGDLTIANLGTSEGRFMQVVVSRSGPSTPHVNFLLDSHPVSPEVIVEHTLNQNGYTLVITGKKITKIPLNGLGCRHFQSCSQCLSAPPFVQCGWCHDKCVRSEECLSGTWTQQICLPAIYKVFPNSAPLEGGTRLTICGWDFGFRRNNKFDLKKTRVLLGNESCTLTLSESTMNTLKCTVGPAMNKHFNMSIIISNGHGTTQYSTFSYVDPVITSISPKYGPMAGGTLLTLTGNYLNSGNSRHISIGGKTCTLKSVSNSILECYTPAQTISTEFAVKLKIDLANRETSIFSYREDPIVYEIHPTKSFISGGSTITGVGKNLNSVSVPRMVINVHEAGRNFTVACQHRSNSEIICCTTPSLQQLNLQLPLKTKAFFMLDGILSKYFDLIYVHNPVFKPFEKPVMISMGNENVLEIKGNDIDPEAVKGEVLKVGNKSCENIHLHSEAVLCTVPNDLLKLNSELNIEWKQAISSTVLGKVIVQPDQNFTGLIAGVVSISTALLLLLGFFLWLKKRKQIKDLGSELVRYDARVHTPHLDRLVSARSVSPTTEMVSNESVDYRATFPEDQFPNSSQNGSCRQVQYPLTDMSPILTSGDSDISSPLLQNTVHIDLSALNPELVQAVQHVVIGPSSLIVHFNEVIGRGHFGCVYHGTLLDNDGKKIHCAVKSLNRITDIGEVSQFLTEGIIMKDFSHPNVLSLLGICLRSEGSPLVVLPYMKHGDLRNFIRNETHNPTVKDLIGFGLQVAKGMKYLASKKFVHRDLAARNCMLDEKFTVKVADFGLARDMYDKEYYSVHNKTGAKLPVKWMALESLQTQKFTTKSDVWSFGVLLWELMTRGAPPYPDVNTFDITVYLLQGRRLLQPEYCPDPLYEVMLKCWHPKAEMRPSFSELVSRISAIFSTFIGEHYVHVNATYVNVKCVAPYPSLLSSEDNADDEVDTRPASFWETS

[21] = target: Serine/threonine-protein kinase Nek2 (Homo sapiens) (UniProt P51955); experiment: Inhibition of human recombinant NEK2 at 1 uM using Ulight-FLGFTYVAP as substrate measured after 60 mins in presence of ATP by LANCE assay relative to control; in short: as §1
[22] = target: T1, Glycogen synthase kinase-3 beta; experiment: Inhibition of human recombinant GSK3beta at 1 uM using Ulight-CFFKNIVTPRTPPPSQGK-amide as substrate measured after 90 mins in presence of ATP by LANCE assay relative to control; in short: as §1
Target sequence in this assay (P49841 whole entry, looked up): as the sequence (P49841 whole entry) above

[23] = Metabolic stability in human liver microsomes assessed as parent compound remaining after 60 mins by LC-MS analysis relative to control; type: ADME, Microsome; conditions: read-out: Stability

CCc1nc(-c2ccc(F)cc2)c(-c2ccnc(NC(=O)C3CC3)c2)[nH]1
inhibition [1]: 4.82% | inhibition [2]: 74.4% | IC50 [3]: 16 nM | inhibition [4]: 10.6% | IC50 [5]: 108 nM | inhibition [6]: 94.7% | inhibition [7]: -2.55% | inhibition (INH) (Cytochrome P450 2C19): 81.7% | inhibition [8]: -9.7% | inhibition [9]: 2.96% | inhibition [10]: -8.13% | remaining at 2 h [11]: 96.4% | inhibition [12]: 47% | inhibition [13]: 76.6% | IC50 [14]: 492 nM | inhibition [15]: -4.86% | inhibition [16]: 4.24% | inhibition [17]: 64.5% | Ratio [18]: 2.5 | inhibition [19]: 78.3% | inhibition [20]: 54.9% | inhibition [21]: -1.98% | inhibition [22]: 97% | remaining at 1 h [23]: 95.2%
